# WT yeast gro inh: growth inhibition of WT strain, primary screen, mitochondrial fusion inhibitor project, WT and mutant strains, chemical genetic; mitochondrial fusion phenotypic screen; inhibition, % at 10 µM; actives 2.1% (n = 190,000); in the data active means inhibition above about 58%; tested in S. cerevisiae
# NPY1 pot ag: NPY-Y1 receptor potentiators or agonists, primary screen, cell-based; Neuropeptide Y receptor type 1 (Homo sapiens), P25929; NPY-Y1 expressing cells, potentiator/agonist activation; activation, % at 3.6 µM; actives 0.37% (n = 220,000); AID 1304, 2008; in the data active means activation above about 33%, passing the limit was not always enough;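 further: cells stimulated with NPY at EC10 then isoproterenol at EC100; 0% = low agonist plus stimulus and 100% = saturating agonist plus stimulus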
# NPY-Y2 antag: NPY-Y2 receptor antagonists, primary screen, cell-based | Neuropeptide Y receptor type 2 (Homo sapiens), P49146 | NPY-Y2 expressing cells, antagonist mode | inhibition, % at 2.7 µM | actives 0.99% (n = 140,000); in the data active means inhibition above about 17%;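 further: 0% = vehicle with agonist challenge and 100% = reference antagonist with challenge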
# Target sequence (P49146 whole entry, looked up): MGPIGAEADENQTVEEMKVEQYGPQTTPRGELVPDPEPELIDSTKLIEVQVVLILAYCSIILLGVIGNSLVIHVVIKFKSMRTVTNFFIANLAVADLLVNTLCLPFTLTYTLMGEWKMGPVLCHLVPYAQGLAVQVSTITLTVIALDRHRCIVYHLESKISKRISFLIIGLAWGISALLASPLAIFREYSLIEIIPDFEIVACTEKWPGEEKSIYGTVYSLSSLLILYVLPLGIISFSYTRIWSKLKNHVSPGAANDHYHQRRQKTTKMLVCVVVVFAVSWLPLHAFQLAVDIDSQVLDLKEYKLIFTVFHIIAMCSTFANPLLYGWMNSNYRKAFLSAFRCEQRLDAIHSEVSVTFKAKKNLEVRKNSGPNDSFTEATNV
# NPY-Y1 antag: NPY-Y1 receptor antagonists, primary screen, cell-based; inhibition, % at 3.6 µM; actives 1% (n = 200,000); HEK293-CNG Y1 cells, membrane potential fluorescence; NPY at EC95, then isoproterenol; Neuropeptide Y receptor type 1 (Homo sapiens), P25929;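 active means inhibition above the campaign mean inhibition of all tested compounds plus 3 SD, cut at about 20% in these data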;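 further: 0% = DMSO wells given NPY plus isoproterenol and 100% = isoproterenol alone without NPY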
#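 Material: HEK293 cells co-expressing NPY Y1 receptor and cyclic-nucleotide gated channel. Timing: compound incubation 1 h at room temperature, readout 45 min post-stimulation. Signal: fluorescence, membrane potential probe.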
# NPY2 pot ag: NPY-Y2 potentiators or agonists, primary screen, cell-based; Neuropeptide Y receptor type 2 (Homo sapiens), P49146; cells expressing NPY-Y2, potentiator/agonist read-out; activation, % at 3.6 µM; actives 0.45% (n = 220,000); in the data active means activation above about 27%;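 further: cells stimulated with NPY near EC25 plus isoproterenol at EC100; 0% = vehicle plus submaximal agonist and 100% = vehicle plus saturating agonist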
# RAM inhibit: inhibitors of the yeast RAM network, primary screen, dse1pr::URA3 reporter, 5-FOA selection; inhibition, % at 50 µM; actives 1.8% (n = 190,000); AID 868, 2007; S. cerevisiae dse1pr::URA3 reporter, 5-FOA growth OD615, 2 d; analog-sensitive cbk1-as2 kinase mutant strain;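 active means inhibition above a set limit, 3 SD over mean compound inhibition, cut at about 8.4% in these data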;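 further: 0% = DMSO-only wells with no growth and 100% = 10 µM 1-NA-PP1 full growth; inhibition rescues growth on 5-FOA so higher OD means more RAM inhibition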
# * marks the source's active call; other numbers are inactive results; . = not tested or not shown. Sampled rows, rich in hits. Any-hit rate of the full collection: about 4.9%.
SMILES,WT yeast gro inh,NPY1 pot ag,NPY-Y2 antag,NPY-Y1 antag,NPY2 pot ag,RAM inhibit
CN1CCN(CCc2cn3ncc(C#N)c3nc2-c2ccc(F)cc2)CC1,0.0,-3.4,.,-3.8,-5.2,11.3*
Cc1nc(-n2ncc(C#N)c2N)c2c3c(sc2n1)CCC3,-3.9,-4.8,1.4,14.4,-1.5,0.1
Cc1ccc2cc(C#N)c(SCC(=O)N3CCCc4ccccc43)nc2c1C,1.2,2.6,6.2,0.9,2.0,9.2*
Cc1cccc(N2CCN(Cc3nc(-c4cccc(Cl)c4)oc3C)CC2)n1,62.1*,-20.4,.,19.4,-27.7,0.4
COc1ccc(CC(=O)Nc2ccc(S(=O)(=O)Nc3nccc(C)n3)cc2)cc1,3.4,17.1,1.1,-4.8,-0.9,4.0
NNC(=O)c1ccc2nc(-c3ccc(Br)cc3)cn2c1,70.7*,-0.5,.,4.4,8.3,-0.6
COc1cc(-c2cn[nH]c2N)cc(OC)c1OC,-0.1,-12.9,1.1,-3.1,-5.4,0.0
CC(C)/C(=N\NC(=O)Nc1ccccc1)c1ccccc1,24.1,24.8,3.5,5.0,-9.1,-0.3
S=c1[nH]nc(Cc2ccc(Br)cc2)n1/N=C/c1ccc(Cl)cc1,93.4*,-23.6,.,0.4,-21.2,8.3
COc1ccccc1NC(=O)Cn1cnc2sc(C(=O)NCc3ccco3)c(C)c2c1=O,8.2,-7.4,2.2,1.8,-8.6,9.4*
COc1ccc(-c2[nH]ncc2-c2ccc3c(c2)OCCO3)c(O)c1,9.1,1.5,12.7,3.5,-0.8,10.1*
CN(C(=O)/C(N=Nc1cccc(C(F)(F)F)c1)=C(\O)C(F)(F)F)c1ccccc1,70.2*,17.4,4.1,-5.1,26.7,7.0
CCC[N+](CC#Cc1ccccc1)(CCC)CC(=O)c1ccc(Cl)cc1,3.1,1.3,19.1*,29.1*,2.7,0.5
CC(C)c1ccc(NC(=S)NN2CCOCC2)cc1,-2.5,88.3*,0.6,0.9,88.6*,-0.1
CSc1nc2ccc(NS(=O)(=O)c3cccc(Cl)c3Cl)cc2s1,80.8*,-30.9,8.4,17.5,-10.1,3.2
N#C/C(=C/c1ccc(CNC(=O)C(=O)Nc2cc(Cl)cc(Cl)c2)o1)C(=O)NCc1cccnc1,-1.0,-22.7,3.6,4.0,-5.3,8.6*
CC1CSc2n(-c3cccc(C(F)(F)F)c3)cc(-c3ccccc3)[n+]21 (configuration not stated),-1.8,-27.3,.,0.9,-11.9,2.4
CC1C2C(c3ccccc3)N(C)C(=O)N(C)C2N(C)C(=O)N1C (configuration not stated),3.7,11.9,0.9,-3.4,5.4,1.4
Cc1cccc2sc(NC(=O)C3=NN(c4ccccc4)C(=O)CC3)nc12,7.8,12.0,6.1,-0.8,6.3,10.6*
CCCn1c(SCC(=O)N(CC)CC)nnc1-c1ccncc1,-3.3,29.3,.,0.8,-6.8,0.6
CCN(C(=S)NCc1ccccc1)c1cccc2ccccc12,43.4,7.4,.,2.7,-7.2,8.1
Cc1ccc(N/C(C(Cl)=C(Cl)Cl)=C(/Cl)[N+](=O)[O-])c(C)c1,5.0,-29.2,3.5,5.3,6.1,9.4*
c1ccc(-c2oc3ncnc(NCCCn4ccnc4)c3c2-c2ccccc2)cc1,72.5*,-26.4,17.0,6.2,-15.8,0.9
CC(C)Sc1nc2c(c(=O)n(C)c(=O)n2C)n1Cc1ccc(Cl)cc1,36.8,-7.1,2.3,3.4,2.3,2.1
CCOC(=O)C1C(c2cccnc2)NC(=O)NC1(O)C(F)(F)F (configuration not stated),-9.3,20.4,.,2.6,27.1,2.8
SMILES,WT yeast gro inh,NPY1 pot ag,NPY-Y2 antag,NPY-Y1 antag,NPY2 pot ag,RAM inhibit
Cc1ccc(NC(=O)c2c([N+](=O)[O-])c(C(C)(C)C)nn2C)c(C)c1,6.0,-22.8,-0.7,7.5,0.9,2.4
c1ccc(-c2csc(N3CCN(c4ccccn4)CC3)n2)cc1,62.8*,-45.6,1.6,18.7,-16.7,0.7
Cc1ccc2c(CSc3nnc(C4CC4)n3N)cc(=O)oc2c1C,95.9*,-3.5,0.8,2.8,13.5,2.0
CCCNC(=O)C(NS(=O)(=O)c1ccc2c(c1)c(=O)n(C)c(=O)n2C)c1ccccc1 (configuration not stated),-4.5,-10.0,1.2,0.0,-7.1,3.9
COc1ccccc1N1CCN(c2cc(=O)n(Cc3ccc(F)cc3)c(=O)[nH]2)CC1,-0.7,11.5,-0.7,-3.6,16.9,5.7
Cc1cnc(C(=O)N2CCc3c([nH]c4ccccc34)C2c2ccc(F)cc2)cn1 (configuration not stated),37.8,14.7,.,1.1,-5.1,1.7
COc1cccc(Nc2nc3ccccc3nc2NS(=O)(=O)c2cccs2)c1,14.3,78.0*,-1.6,-5.7,42.8*,4.2
COc1cc(NC(=O)COC(=O)/C=C/c2ccc(Cl)cc2Cl)cc(OC)c1,-4.7,9.8,3.5,4.3,0.1,9.5*
COc1ccc(N2CCN(c3c(S(=O)(=O)c4ccccc4)cnc4ccc(OC)cc34)CC2)cc1,76.0*,-4.5,2.1,2.2,0.2,0.9
CCOC(=O)c1c(C)[nH]c(C(=O)COC(=O)c2ccc(O)cc2O)c1C,.,2.0,.,.,-0.3,.
CCOC(=O)c1cc2c(ccn2C)n1CC(=O)N1CCN(c2cccc(C(F)(F)F)c2)CC1,-3.2,-26.7,11.4,15.0,-1.9,1.9
COc1ccc2c(C)nc(Nc3nc(C)c(C)c(=O)[nH]3)nc2c1,62.4*,14.6,-1.4,-1.3,-1.2,-0.2
CCN1CCN(CC(=O)Nc2cc(C)on2)CC1,12.3,-28.5,.,1.4,-1.0,0.0
CC1CCCN(CC(=O)N2c3ccccc3Sc3ccccc32)C1 (configuration not stated),-13.3,3.9,.,-0.3,-0.1,2.9
COc1ccc(CNC(=O)C2COc3ccccc3O2)c(OC)c1 (configuration not stated),-15.5,-0.9,-0.2,7.9,6.9,1.2
CCOc1ccc(NC(=S)Nc2cccc3cnccc23)cc1,58.1*,-15.7,0.6,3.8,-6.9,0.3
CC(Oc1ccc2oc3ccccc3c2c1)C(=O)NC12CC3CC(CC(C3)C1)C2 (configuration not stated),66.6*,-25.4,4.8,5.5,-4.7,5.1
CCOC(=O)c1sc(NC(=O)CN2C(=O)NC3(CCCCCCC3)C2=O)c(C(=O)OCC)c1C,.,68.3*,.,.,101.6*,.
CCOC(=O)c1cnc2ccc(OCC)cc2c1N1CCN(c2ccccc2)CC1,73.8*,-36.2,17.4*,29.3*,-28.5,-1.4
Cc1[nH]n(-c2nc(-c3ccc(Cl)cc3)cs2)c(=O)c1N=Nc1ccc(O)cc1,18.2,18.1,.,-2.5,26.3,9.8*
